≈ marks a conversion by molar mass, not a printed value.
How the values were obtained:
Type in all cases: functional
Klebsiella pneumoniae [1] = assay: Antibacterial activity against beta-lactamase-positive ESBL-negative Klebsiella pneumoniae E480 incubated up to 7 days by agar dilution method; settings: E480, 168 h
Klebsiella pneumoniae [2] = assay: Antibacterial activity against beta-lactamase-positive ESBL-positive Klebsiella pneumoniae E475 incubated up to 7 days by agar dilution method; settings: E475, 168 h
Klebsiella pneumoniae [3] = assay: Antibacterial activity against beta-lactamase-positive ESBL-positive Klebsiella pneumoniae E478 incubated up to 7 days by agar dilution method; settings: E478, 168 h
Klebsiella pneumoniae [4] = assay: Antibacterial activity against beta-lactamase-positive ESBL-positive Klebsiella pneumoniae E453 incubated up to 7 days by agar dilution method; settings: E453, 168 h
Procedure, shortened: (§1)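 MIC by CLSI agar dilution, with quality-control strains in each run. Beta-lactamase status was set by 30 μg cefazolin Kirby-Bauer disk diffusion. ESBL status was set by cefotaxime and ceftazidime disks (30 μg) with and without clavulanic acid (10 μg).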

Klebsiella pneumoniae [5] = assay: Antibacterial activity against beta-lactamase-positive ESBL-positive Klebsiella pneumoniae E457 incubated up to 7 days by agar dilution method; settings: E457, 168 h; procedure, shortened: as §1
Escherichia coli [6] = assay: Antibacterial activity against beta-lactamase-negative Escherichia coli E347 incubated up to 7 days by agar dilution method; settings: E347, 168 h
Escherichia coli [7] = assay: Antibacterial activity against beta-lactamase-negative Escherichia coli E350 […] by agar dilution method
Escherichia coli [8] = assay: Antibacterial activity against beta-lactamase-negative Escherichia coli E409 […] by agar dilution method
Escherichia coli [9] = assay: Antibacterial activity against beta-lactamase-positive ESBL-positive Escherichia coli E458 incubated up to 7 days by agar dilution method; settings: E458, 168 h; procedure, shortened: as §1
Escherichia coli [10] = assay: Antibacterial activity against beta-lactamase-positive ESBL-positive Escherichia coli E450 incubated up to 7 days by agar dilution method; settings: E450, 168 h; procedure, shortened: as §1
Escherichia coli [11] = assay: Antibacterial activity against beta-lactamase-positive ESBL-positive Escherichia coli E452 incubated up to 7 days by agar dilution method; settings: E452, 168 h; procedure, shortened: as §1
Escherichia coli [12] = assay: Antibacterial activity against beta-lactamase-positive ESBL-negative Escherichia coli E430 incubated up to 7 days by agar dilution method; settings: E430, 168 h; procedure, shortened: as §1
Escherichia coli [13] = assay: Antibacterial activity against beta-lactamase-positive ESBL-negative Escherichia coli E483 […] by agar dilution method
Klebsiella pneumoniae [14] = assay: Antibacterial activity against beta-lactamase-negative Klebsiella pneumoniae E359 incubated up to 7 days by agar dilution method; settings: E359, 168 h
Klebsiella pneumoniae [15] = assay: Antibacterial activity against beta-lactamase-negative Klebsiella pneumoniae E360 incubated up to 7 days by agar dilution method; settings: E360, 168 h
Klebsiella pneumoniae [16] = assay: Antibacterial activity against beta-lactamase-negative Klebsiella pneumoniae E418 incubated up to 7 days by agar dilution method; settings: E418, 168 h
Klebsiella pneumoniae [17] = assay: Antibacterial activity against beta-lactamase-positive ESBL-positive Klebsiella pneumoniae E476 incubated up to 7 days by agar dilution method; settings: E476, 168 h
Acinetobacter baumannii [18] = assay: Antibacterial activity against Acinetobacter baumannii A931 assessed as mutant prevention concentration after overnight incubation
Acinetobacter baumannii [19] = assay: Antibacterial activity against Acinetobacter baumannii A897 assessed as mutant prevention concentration after overnight incubation
Acinetobacter baumannii [20] = assay: Antibacterial activity against Acinetobacter baumannii A890 assessed as mutant prevention concentration after overnight incubation
Acinetobacter baumannii [21] = assay: Antibacterial activity against Acinetobacter baumannii A885 assessed as mutant prevention concentration after overnight incubation
Acinetobacter baumannii [22] = assay: Antibacterial activity against Acinetobacter baumannii A901 assessed as mutant prevention concentration after overnight incubation
Acinetobacter baumannii [23] = assay: Antibacterial activity against Acinetobacter baumannii A903 assessed as mutant prevention concentration after overnight incubation
Klebsiella pneumoniae [24] = assay: Antibacterial activity against beta-lactamase-negative Klebsiella pneumoniae E362 assessed as mutant prevention concentration after overnight incubation
Klebsiella pneumoniae [25] = assay: Antibacterial activity against beta-lactamase-positive ESBL-positive Klebsiella pneumoniae E476 assessed as mutant prevention concentration after overnight incubation
Procedure, shortened: (§2)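 Overnight growth on blood trypticase soy agar (35°C, air) was resuspended in 0.9% saline and counted on drug-free Mueller-Hinton agar. […] Colonies were retested by agar dilution to confirm mutants. MPC was the lowest concentration preventing resistant-mutant growth.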

Klebsiella pneumoniae [26] = assay: Antibacterial activity against beta-lactamase-positive ESBL-negative Klebsiella pneumoniae E480 assessed as mutant prevention concentration after overnight incubation; procedure, shortened: as §2
Klebsiella pneumoniae [27] = assay: Antibacterial activity against beta-lactamase-positive ESBL-negative Klebsiella pneumoniae E473 assessed as mutant prevention concentration after overnight incubation; procedure, shortened: as §2
Klebsiella pneumoniae [28] = assay: Antibacterial activity against beta-lactamase-negative Klebsiella pneumoniae E417 assessed as mutant prevention concentration after overnight incubation
Klebsiella pneumoniae [29] = assay: Antibacterial activity against beta-lactamase-negative Klebsiella pneumoniae E420 assessed as mutant prevention concentration after overnight incubation; procedure, shortened: as §2
Klebsiella pneumoniae [30] = assay: Antibacterial activity against beta-lactamase-positive ESBL-negative Klebsiella pneumoniae E511 assessed as mutant prevention concentration after overnight incubation; procedure, shortened: as §2
Pseudomonas aeruginosa [31] = assay: Antibacterial activity against Pseudomonas aeruginosa P356 assessed as mutant prevention concentration after overnight incubation
Pseudomonas aeruginosa [32] = assay: Antibacterial activity against Pseudomonas aeruginosa P373 assessed as mutant prevention concentration after overnight incubation
Pseudomonas aeruginosa [33] = assay: Antibacterial activity against Pseudomonas aeruginosa P327 assessed as mutant prevention concentration after overnight incubation
Pseudomonas aeruginosa [34] = assay: Antibacterial activity against Pseudomonas aeruginosa P337 assessed as mutant prevention concentration after overnight incubation
Pseudomonas aeruginosa [35] = assay: Antibacterial activity against Pseudomonas aeruginosa P338 assessed as mutant prevention concentration after overnight incubation
Pseudomonas aeruginosa [36] = assay: Antibacterial activity against Pseudomonas aeruginosa P358 assessed as mutant prevention concentration after overnight incubation
Pseudomonas aeruginosa [37] = assay: Antibacterial activity against Pseudomonas aeruginosa P326 assessed as mutant prevention concentration after overnight incubation
Acinetobacter baumannii [38] = assay: Antibacterial activity against Acinetobacter baumannii A848 assessed as mutant prevention concentration after overnight incubation
Acinetobacter baumannii [39] = assay: Antibacterial activity against Acinetobacter baumannii A851 assessed as mutant prevention concentration after overnight incubation
Acinetobacter baumannii [40] = assay: Antibacterial activity against Acinetobacter baumannii A911 assessed as mutant prevention concentration after overnight incubation
Acinetobacter baumannii [41] = assay: Antibacterial activity against Acinetobacter baumannii A910 assessed as mutant prevention concentration after overnight incubation
Escherichia coli [42] = assay: Antibacterial activity against beta-lactamase-negative Escherichia coli E345 assessed as mutant prevention concentration after overnight incubation
Escherichia coli [43] = assay: Antibacterial activity against beta-lactamase-negative Escherichia coli E408 assessed as mutant prevention concentration after overnight incubation
Escherichia coli [44] = assay: Antibacterial activity against beta-lactamase-negative Escherichia coli E409 assessed as mutant prevention concentration after overnight incubation
Escherichia coli [45] = assay: Antibacterial activity against beta-lactamase-positive ESBL-positive Escherichia coli E451 assessed as mutant prevention concentration after overnight incubation; procedure, shortened: as §2
Escherichia coli [46] = assay: Antibacterial activity against beta-lactamase-positive ESBL-negative Escherichia coli E484 assessed as mutant prevention concentration after overnight incubation; procedure, shortened: as §2
Klebsiella pneumoniae [47] = assay: Antibacterial activity against beta-lactamase-negative Klebsiella pneumoniae E358 assessed as mutant prevention concentration after overnight incubation
Klebsiella pneumoniae [48] = assay: Antibacterial activity against beta-lactamase-negative Klebsiella pneumoniae E359 assessed as mutant prevention concentration after overnight incubation

C[C@@H](O)[C@H]1C(=O)N2C(C(=O)O)=C(S[C@@H]3CN[C@H](C(=O)N(C)C)C3)[C@H](C)[C@H]12 [MEROPENEM]
MIC (Klebsiella pneumoniae [1]): 2 µg/mL (≈ 5.22 µM)
MIC (Klebsiella pneumoniae [2]): 4 µg/mL (≈ 10.4 µM)
MIC (Klebsiella pneumoniae [3]): 2 µg/mL (≈ 5.22 µM)
MIC (Klebsiella pneumoniae [4]): 0.06 µg/mL (≈ 0.156 µM)
MIC (Klebsiella pneumoniae [5]): 0.06 µg/mL (≈ 0.156 µM)
MIC (Escherichia coli [6]): 0.03 µg/mL (≈ 0.0782 µM)
MIC (Escherichia coli [7]): 0.03 µg/mL (≈ 0.0782 µM)
MIC (Escherichia coli [8]): 0.03 µg/mL (≈ 0.0782 µM)
MIC (Escherichia coli [9]): 0.03 µg/mL (≈ 0.0782 µM)
MIC (Escherichia coli [10]): 0.03 µg/mL (≈ 0.0782 µM)
MIC (Escherichia coli [11]): 0.03 µg/mL (≈ 0.0782 µM)
MIC (Escherichia coli [12]): 0.03 µg/mL (≈ 0.0782 µM)
MIC (Escherichia coli [13]): 0.5 µg/mL (≈ 1.3 µM)
MIC (Klebsiella pneumoniae [14]): 0.06 µg/mL (≈ 0.156 µM)
MIC (Klebsiella pneumoniae [15]): 0.03 µg/mL (≈ 0.0782 µM)
MIC (Klebsiella pneumoniae [16]): 0.06 µg/mL (≈ 0.156 µM)
MIC (Klebsiella pneumoniae [17]): 4 µg/mL (≈ 10.4 µM)
MPC (Acinetobacter baumannii [18]): 4 µg/mL
MPC (Acinetobacter baumannii [19]): 1 µg/mL
MPC (Acinetobacter baumannii [20]): 1 µg/mL
MPC (Acinetobacter baumannii [21]): 8 µg/mL
MPC (Acinetobacter baumannii [22]): 8 µg/mL
MPC (Acinetobacter baumannii [23]): 8 µg/mL
MPC (Klebsiella pneumoniae [24]): 0.125 µg/mL
MPC (Klebsiella pneumoniae [25]): >64 µg/mL
MPC (Klebsiella pneumoniae [26]): 16 µg/mL
MPC (Klebsiella pneumoniae [27]): 16 µg/mL
MPC (Klebsiella pneumoniae [28]): 0.06 µg/mL
MPC (Klebsiella pneumoniae [29]): 0.06 µg/mL
MPC (Klebsiella pneumoniae [30]): 64 µg/mL
MPC (Pseudomonas aeruginosa [31]): >4 µg/mL
MPC (Pseudomonas aeruginosa [32]): >8 µg/mL
MPC (Pseudomonas aeruginosa [33]): 8 µg/mL
MPC (Pseudomonas aeruginosa [34]): 8 µg/mL
MPC (Pseudomonas aeruginosa [35]): >4 µg/mL
MPC (Pseudomonas aeruginosa [36]): 32 µg/mL
MPC (Pseudomonas aeruginosa [37]): 64 µg/mL
MPC (Acinetobacter baumannii [38]): 32 µg/mL
MPC (Acinetobacter baumannii [39]): 32 µg/mL
MPC (Acinetobacter baumannii [40]): 8 µg/mL
MPC (Acinetobacter baumannii [41]): 4 µg/mL
MPC (Escherichia coli [42]): 0.06 µg/mL
MPC (Escherichia coli [43]): 0.06 µg/mL
MPC (Escherichia coli [44]): 0.06 µg/mL
MPC (Escherichia coli [45]): 0.06 µg/mL
MPC (Escherichia coli [46]): 16 µg/mL
MPC (Klebsiella pneumoniae [47]): 0.06 µg/mL
MPC (Klebsiella pneumoniae [48]): 0.125 µg/mL
